Measurements gathered from unrelated publications.
Each line is one published result; the experiments were not run side by side.
FLT3 autoinhibited: Receptor-type tyrosine-protein kinase FLT3, autoinhibited (FLT3, Homo sapiens, UniProt P36888)
FLT3 D835H: Receptor-type tyrosine-protein kinase FLT3 (FLT3, Homo sapiens, UniProt P36888, D835H)
FLT3 N841I: Receptor-type tyrosine-protein kinase FLT3 (FLT3, Homo sapiens, UniProt P36888, N841I)
FLT3 D835V: Receptor-type tyrosine-protein kinase FLT3 (FLT3, Homo sapiens, UniProt P36888, D835V)
FLT3 D835Y: Receptor-type tyrosine-protein kinase FLT3 (FLT3, Homo sapiens, UniProt P36888, D835Y)
FLT3 R834Q: Receptor-type tyrosine-protein kinase FLT3 (FLT3, Homo sapiens, UniProt P36888, R834Q)
FLT3: Receptor-type tyrosine-protein kinase FLT3 (FLT3, Homo sapiens, UniProt P36888)
FLT3 F691L/ITD: Receptor-type tyrosine-protein kinase FLT3 (FLT3, Homo sapiens, UniProt P36888, F691L/ITD)
FLT3 K663Q: Receptor-type tyrosine-protein kinase FLT3 (FLT3, Homo sapiens, UniProt P36888, K663Q)

Compound	target	test	setting	remaining binding
Cc1noc([C@H]2C[C@@H](c3ccc(C(F)(F)F)cc3)CN(C(=O)N3CCS(=O)(=O)C3)C2)n1	FLT3 autoinhibited	cell-free assay, competition with immobilised ligand	1 µM	100%
COc1ncc2cc3ccccc3nc2c1C#N	FLT3 D835H	cell-free assay, competition with immobilised ligand	5 µM	89%
CN1CCN(c2ccc(Nc3nccc(-c4ccccc4)n3)cc2C(F)(F)F)CC1	FLT3 N841I	binding	10 µM	3.5%
Nc1ncc2c(n1)-c1c([nH]c3ccc(C#CC4CC4)cc13)CCCC2	FLT3 D835V	binding, competition with immobilised ligand	1 µM	92%
CN(C)c1nccc(-c2cnn3ncccc23)n1	FLT3 D835Y	binding	1 µM	100%
Cc1cnc(Nc2ccc(C(=O)N3CCC(N4CCCC4)CC3)cc2)nc1-c1cc2ccccc2s1	Receptor-type tyrosine-protein kinase FLT3 (FLT3, Homo sapiens, UniProt P36888, D835V/ITD)	binding, competition with immobilised ligand	1 µM	0.9%
C[C@H](c1cccc(C#N)c1)n1cc(Cl)cc(C(N)=O)c1=N	FLT3 R834Q	cell-free assay, competition with immobilised ligand	1 µM	100%
C[C@@H]1CCN(c2nccc(-c3cnn4ncccc34)n2)C1	FLT3 R834Q	binding	1 µM	71%
c1cncc(-c2cccc(Nc3nccc(NC4CCCCC4)n3)c2)c1	FLT3 D835Y	binding, competition with immobilised ligand	10 µM	1.4%
CNC(=O)[C@@H]1CC[C@@H](n2c(-c3ccc4cnccc4c3)nc3ccc(C(=O)NCc4cccc(C(N)=O)c4)cc32)C1	FLT3	binding, competition with immobilised ligand	1 µM	100%
O=C(NCC1CCOCC1)c1n[nH]cc1NC(=O)c1c(F)cccc1F	FLT3	binding, competition with immobilised ligand	1 µM	92%
CNC(=O)Nc1ccc2c(c1)[C@@]1(CC2)OC(=O)N(CC(=O)N(Cc2ccc(F)cc2)[C@@H](C)C(F)(F)F)C1=O	FLT3 D835V	cell-free assay, competition with immobilised ligand	1 µM	81%
N[C@@H]1CCN(c2nccc(-c3cnn4ncccc34)n2)C1	FLT3 D835Y	binding	1 µM	97%
O=C(NC1CCC1)c1ccc2nc(-c3cccc(NS(=O)(=O)NCCN4CCCCC4)c3)cn2c1	FLT3 F691L/ITD	cell-free assay, competition with immobilised ligand	10 µM	80%
O=C(c1ccc(Nc2nccc(-c3cc4ccccc4s3)n2)cc1)N1CCC(N2CCCC2)CC1	FLT3 D835V	binding, competition with immobilised ligand	1 µM	3.1%
CN1CCN(c2ccc(Nc3nccc(-c4cccc([N+](=O)[O-])c4)n3)cc2C(F)(F)F)CC1	FLT3 D835Y	binding	10 µM	0%
O=C(Nc1c[nH]nc1C(=O)NC1CCNCC1)c1cc(F)cc(F)c1	FLT3 K663Q	binding, competition with immobilised ligand	1 µM	96%
CN(C)c1nccc(-c2cnc3ncccn23)n1	FLT3 D835V	binding	1 µM	68%

Compound	target	test	setting	remaining binding
O=C1NC(c2ccccn2)Sc2ccccc21 (centres unmarked)	FLT3 K663Q	cell-free assay, competition with immobilised ligand	1 µM	82%
c1cnn2ncc(-c3ccnc(N4CCC45COC5)n3)c2c1	FLT3 D835H	binding	1 µM	64%
COc1cnc(Nc2cccc(S(N)(=O)=O)c2)nc1N1CCN(c2ccccc2)C(=O)C1	FLT3 D835Y	binding, competition with immobilised ligand	1 µM	66%
CC1=C(C#N)C(c2ccc3c(c2)c(NC(=O)c2ccccc2C)nn3C)C(C#N)=C(C)N1	FLT3 N841I	cell-free assay, competition with immobilised ligand	1 µM	74%
O=C(NCCCN1CCOCC1)c1ccc(Nc2nccc(-c3cc4ccccc4s3)n2)cc1	FLT3 K663Q	binding, competition with immobilised ligand	1 µM	35%
CC(C)(C)c1ccc(-c2nc(CBr)nn2-c2cccc(O)c2)cc1	FLT3	cell-free assay, competition with immobilised ligand	10 µM	82%
C[C@@H](c1ccc(-n2cnc3c(N)ncnc32)cc1)N1CCc2nn(C)c(Cc3ccccc3)c2C1=O	FLT3 autoinhibited	binding, competition with immobilised ligand	0.1 µM	84%
Cc1nc(N2CC[C@@H](O)C2)ncc1-c1cc(C(F)(F)F)cc2[nH]ncc12	FLT3 F691L/ITD	binding, competition with immobilised ligand	1 µM	69%
O=C(c1ccc(Nc2ncc(Cl)c(-c3ccc(Cl)s3)n2)cc1)N1CCC(N2CCCC2)CC1	FLT3 D835H	binding, competition with immobilised ligand	1 µM	2.3%
C=CC(=O)N1CCC(C(=O)NCC(=O)N2CCN(c3nc(-c4cnc(N)nc4C(F)F)nc(N4CCOCC4)n3)CC2)CC1	FLT3 D835Y	binding, competition with immobilised ligand	1 µM	99%
Cc1c(NC(=O)c2cc(C(N)=O)nc3cc(F)ccc23)c(C(F)(F)F)nn1Cc1ccc(C(C)(C)C)cc1	FLT3 R834Q	cell-free assay, competition with immobilised ligand	1 µM	100%
O=C(NCCCN1CCOCC1)c1ccc(Nc2ncc(Cl)c(-c3ccc(Cl)s3)n2)cc1	Receptor-type tyrosine-protein kinase FLT3 (FLT3, Homo sapiens, UniProt P36888, ITD)	binding, competition with immobilised ligand	1 µM	0.75%
COc1ccnn2ncc(-c3ccnc(N(C)C)n3)c12	FLT3 D835Y	binding	1 µM	97%
COc1cc(-c2cn(C3CCc4ccccc4N(CC(F)(F)F)C3=O)nn2)ccc1-n1ccc(C)n1 (centres unmarked)	FLT3	cell-free assay, competition with immobilised ligand	1 µM	85%
CCN1CCN(Cc2ccc(C(=O)Nc3ccc(C)c(Oc4ccc5c(c4)CC(=O)N5)c3)cc2C(F)(F)F)CC1	FLT3 autoinhibited	binding, competition with immobilised ligand	1 µM	100%
CN(c1nccc(-c2cnn3ncccc23)n1)C1CC1	FLT3 R834Q	binding	1 µM	100%
COc1cnc(Nc2cccc(S(N)(=O)=O)c2)nc1N1CCN(c2ccccc2)CC1	FLT3 N841I	binding, competition with immobilised ligand	1 µM	21%
